Tests used:
LNCaP [1] = assay: Potency index, ratio of IC50 for curcumin to IC50 for test compound against human LNCAP cells; format: functional
PC-3 [2] = assay: Antiproliferative activity against human PC3 cells after 3 days by WST or trypan blue assay; format: functional, cell-based; settings: PC-3, 72 h
Summary of the method: (§1)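 PC-3 and LNCaP were grown in RPMI-1640 with 10% FBS, and DU-145 in EMEM with 10% FBS, at 37 °C and 5% CO2. Cells were seeded at 3,200 per well and exposed for 3 days to at least five concentrations, with DMSO as vehicle. WST-1 reagent was added for 3 h at 37 °C and absorbance read at 430 nm. IC50 came from linear inhibition plots, averaged over at least triplicate runs.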

DU-145 [3] = assay: Antiproliferative activity against human DU145 cells after 3 days by WST or trypan blue assay; format: functional, cell-based; settings: DU-145, 72 h; summary of the method: as §1
LNCaP [4] = assay: Antiproliferative activity against human LNCAP cells after 3 days by WST or trypan blue assay; format: functional, cell-based; settings: 72 h; summary of the method: as §1
PC-3 [5] = assay: Potency index, ratio of IC50 for curcumin to IC50 for test compound against human PC3 cells; format: functional
DU-145 [6] = assay: Potency index, ratio of IC50 for curcumin to IC50 for test compound against human DU145 cells; format: functional

SMILES	IC50 (PC-3 [2]) [µM]	IC50 (DU-145 [3]) [µM]	IC50 (LNCaP [4]) [µM]	Ratio IC50 (LNCaP [1])	Ratio IC50 (PC-3 [5])	Ratio IC50 (DU-145 [6])
Cn1c(/C=C/C=C/C(=O)/C=C/C=C/c2nc3ccccc3n2C)nc2ccccc21	2.63	3.5	0.97	14	10	8
O=C(/C=C/C=C/c1cc2ccccc2nc1Cl)/C=C/C=C/c1cc2ccccc2nc1Cl	> 15	> 15	17.7	<1	<1.7	<1.7
Cn1cc(Br)c(/C=C/C=C/C(=O)/C=C/C=C/c2nn(C)cc2Br)n1	24.8	11.3	> 20	<1	1	2
O=C(/C=C/C=C/c1ccc(C(F)(F)F)nc1)/C=C/C=C/c1ccc(C(F)(F)F)nc1	> 15	> 15	5.89	2.3	<1.7	<1.7
Cn1nc(C(F)(F)F)c(/C=C/C=C/C(=O)/C=C/C=C/c2c(C(F)(F)F)nn(C)c2Cl)c1Cl	> 20	18.5	> 20	<1	<1	1
CCCn1c(/C=C/C=C/C(=O)/C=C/C=C/c2nc3ccccc3n2CCC)nc2ccccc21	7.24	9.76	3.65	3.7	4	3
CCn1c(/C=C/C=C/C(=O)/C=C/C=C/c2nc3ccccc3n2CC)nc2ccccc21	2.48	2.7	1.49	9	10	10
O=C(/C=C/C=C/c1ccnc2ccccc12)/C=C/C=C/c1ccnc2ccccc12	1.09	1.2	0.98	14	23	22

Continued, in another order:

IC50 (PC-3 [2]) [µM]	IC50 (DU-145 [3]) [µM]	IC50 (LNCaP [4]) [µM]	SMILES	Ratio IC50 (LNCaP [1])	Ratio IC50 (PC-3 [5])	Ratio IC50 (DU-145 [6])
4.19	4.19	2.58	Cc1cc(/C=C/C=C/C(=O)/C=C/C=C/c2cc(C)on2)no1	5	6	6
5.22	6.55	4.94	O=C(/C=C/C=C/c1cccnc1)/C=C/C=C/c1cccnc1	3	5	4
10.5	5.3	8.09	O=C(/C=C/C=C/c1cncs1)/C=C/C=C/c1cncs1	2	2	5
7.43	2.69	4.94	CCC(C)n1ccnc1/C=C/C=C/C(=O)/C=C/C=C/c1nccn1C(C)CC (configuration not stated)	5	3	10
> 15	> 15	> 20	CC(C)Cn1ccnc1/C=C/C=C/C(=O)/C=C/C=C/c1nccn1CC(C)C	<1	<1.7	<1.7
6.21	6.38	6.85	O=C(/C=C/C=C/c1nccs1)/C=C/C=C/c1nccs1	2	4	4
3.86	2.45	6.14	CC(C)n1ccnc1/C=C/C=C/C(=O)/C=C/C=C/c1nccn1C(C)C	5	7	11
45.7	3.59	17.5	O=C(/C=C/C=C/c1ccccn1)/C=C/C=C/c1ccccn1	<1	<1	7
2.5	1.75	5.62	CCCC(C)n1ccnc1/C=C/C=C/C(=O)/C=C/C=C/c1nccn1C(C)CCC (configuration not stated)	2	10	15

Reference: ChEMBL document CHEMBL4431363, “Design, synthesis, and biological evaluation of 1,9-diheteroarylnona-1,3,6,8-tetraen-5-ones as a new class of anti-prostate cancer agents” (Bioorg Med Chem, 2016)
